Reference: ChEMBL document CHEMBL1275500, “Characterization of the new metallo-beta-lactamase VIM-13 and its integron-borne gene from a Pseudomonas aeruginosa clinical isolate in Spain” (Antimicrob Agents Chemother, 2008)
Values after ≈ are worked out from the molar mass of the structure shown.

Experiments:
Pseudomonas aeruginosa [1] = assay: Antimicrobial activity against Pseudomonas aeruginosa isolate PA-SD2 harboring blaVIM-1 gene by Etest method; assay type: functional
Pseudomonas aeruginosa [2] = assay: Antimicrobial activity against Pseudomonas aeruginosa isolate PA-SL2 harboring blaVIM-13 gene by Etest method; assay type: functional
Pseudomonas aeruginosa [3] = assay: Antimicrobial activity against Pseudomonas aeruginosa PAO1 harboring pUCP carrying VIM-1 gene by Etest method; assay type: functional
Outline: (§1)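 Etest MICs of piperacillin, piperacillin-tazobactam, ceftazidime, cefepime, cefotaxime, aztreonam, imipenem and meropenem, run per manufacturer's recommendations. Strains were E. coli XL1-Blue or P. aeruginosa PAO1 carrying pUCP24-derived plasmids with blaVIM-1 or blaVIM-13 (cloned by EcoRI) inserted in the lacZ-promoter orientation. E. coli transformants were selected on 10 μg/ml gentamicin MacConkey agar; PAO1 electroporants were selected on 50 μg/ml gentamicin LB agar.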

Pseudomonas aeruginosa [4] = assay: Antimicrobial activity against Pseudomonas aeruginosa PAO1 harboring pUCP carrying VIM-13 gene by Etest method; assay type: functional; outline: as §1
Pseudomonas aeruginosa [5] = assay: Antimicrobial activity against Pseudomonas aeruginosa PAO1 by Etest method; assay type: functional
Escherichia coli [6] = assay: Antimicrobial activity against Escherichia coli XL1-Blue harboring pUCP carrying VIM-1 gene by Etest method; assay type: functional; outline: as §1
Escherichia coli [7] = assay: Antimicrobial activity against Escherichia coli XL1-Blue harboring pUCP carrying VIM-13 gene by Etest method; assay type: functional; outline: as §1
Escherichia coli [8] = assay: Antimicrobial activity against Escherichia coli XL1-Blue by Etest method; assay type: functional
Escherichia coli [9] = assay: Antimicrobial activity against Escherichia coli XL1-Blue harboring pGEM-T carrying aacA4 gene by Etest method; assay type: functional
Escherichia coli [10] = assay: Antimicrobial activity against Escherichia coli XL1-Blue harboring pGEM-T carrying aacA4 Ala108Thr mutant gene by Etest method; assay type: functional
Beta-lactamase VIM-1 = Beta-lactamase VIM-1 (Pseudomonas aeruginosa, UniProt Q9XAY4); assay: Inhibition of Pseudomonas aeruginosa VIM-1 beta-lactamase after 10 mins
Outline: (§2)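 Zn2+-removal inactivation of purified VIM-1 or VIM-13, tested with varied concentrations of EDTA, dipicolinic acid or 1,10-o-phenanthroline. Enzyme and chelator were incubated 10 min at 20°C in 50 mM HEPES pH 7.5 with 20 μg/ml BSA, then 100 μM imipenem hydrolysis was measured as the reporter. IC50 is the chelator level halving hydrolytic activity.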

[11] = target: Class B carbapenemase VIM-13 (Pseudomonas aeruginosa, UniProt Q2HY42); assay: Inhibition of Pseudomonas aeruginosa VIM-13 beta-lactamase after 10 mins; outline: as §2

`CO/N=C(\C(=O)N[C@@H]1C(=O)N2C(C(=O)[O-])=C(C[N+]3(C)CCCC3)CS[C@H]12)c1csc(N)n1` was tested, and the MIC (Pseudomonas aeruginosa [1]) was > 256 µg/mL, the MIC (Pseudomonas aeruginosa [2]) was 32 µg/mL (≈ 66.6 µM) and the MIC (Pseudomonas aeruginosa [3]) was > 256 µg/mL. For the same compound, the MIC (Pseudomonas aeruginosa [4]) was 64 µg/mL (≈ 133 µM), the MIC (Pseudomonas aeruginosa [5]) was 1 µg/mL (≈ 2.08 µM) and the MIC (Escherichia coli [6]) was 12 µg/mL (≈ 25 µM). For the same compound, the MIC (Escherichia coli [7]) was 1 µg/mL (≈ 2.08 µM) and the MIC (Escherichia coli [8]) was 0.19 µg/mL (≈ 0.395 µM).

Compound `NCC[C@H](O)C(=O)N[C@@H]1C[C@H](N)[C@@H](O[C@H]2O[C@H](CN)[C@@H](O)[C@H](O)[C@H]2O)[C@H](O)[C@H]1O[C@H]1O[C@H](CO)[C@@H](O)[C@H](N)[C@H]1O` [AMIKACIN] has an MIC (Pseudomonas aeruginosa [1]) of 3 µg/mL (≈ 5.12 µM), an MIC (Pseudomonas aeruginosa [2]) of 16 µg/mL (≈ 27.3 µM) and an MIC (Escherichia coli [9]) of 0.75 µg/mL (≈ 1.28 µM). It also gave an MIC (Escherichia coli [10]) of 0.75 µg/mL (≈ 1.28 µM) and an MIC (Escherichia coli [8]) of 0.75 µg/mL (≈ 1.28 µM).

Compound `C[C@H]1[C@H](NC(=O)/C(=N\OC(C)(C)C(=O)O)c2csc(N)n2)C(=O)N1S(=O)(=O)O` [AZTREONAM] has an MIC (Pseudomonas aeruginosa [1]) of 24 µg/mL (≈ 55.1 µM), an MIC (Pseudomonas aeruginosa [2]) of 4 µg/mL (≈ 9.19 µM) and an MIC (Pseudomonas aeruginosa [3]) of 1.5 µg/mL (≈ 3.44 µM). For the same compound, the MIC (Pseudomonas aeruginosa [4]) was 1.5 µg/mL (≈ 3.44 µM), the MIC (Pseudomonas aeruginosa [5]) was 1 µg/mL (≈ 2.3 µM) and the MIC (Escherichia coli [6]) was 0.125 µg/mL (≈ 0.287 µM). The MIC (Escherichia coli [7]) was 0.125 µg/mL (≈ 0.287 µM) and the MIC (Escherichia coli [8]) was 0.19 µg/mL (≈ 0.436 µM).

For `CO/N=C(\C(=O)N[C@@H]1C(=O)N2C(C(=O)O)=C(COC(C)=O)CS[C@H]12)c1csc(N)n1` [CEFOTAXIME], the MIC (Pseudomonas aeruginosa [1]) was > 256 µg/mL, the MIC (Pseudomonas aeruginosa [2]) was > 256 µg/mL and the MIC (Pseudomonas aeruginosa [3]) was > 256 µg/mL. For the same compound, the MIC (Pseudomonas aeruginosa [4]) was > 256 µg/mL, the MIC (Pseudomonas aeruginosa [5]) was 16 µg/mL (≈ 35.1 µM) and the MIC (Escherichia coli [6]) was > 256 µg/mL. For the same compound, the MIC (Escherichia coli [7]) was > 256 µg/mL and the MIC (Escherichia coli [8]) was 0.19 µg/mL (≈ 0.417 µM).

With `CC(C)(O/N=C(\C(=O)N[C@@H]1C(=O)N2C(C(=O)[O-])=C(C[n+]3ccccc3)CS[C@H]12)c1csc(N)n1)C(=O)O` [CEFTAZIDIME] the MIC (Pseudomonas aeruginosa [1]) was > 256 µg/mL, the MIC (Pseudomonas aeruginosa [2]) was 32 µg/mL (≈ 58.5 µM) and the MIC (Pseudomonas aeruginosa [3]) was > 256 µg/mL. The MIC (Pseudomonas aeruginosa [4]) was 128 µg/mL (≈ 234 µM), the MIC (Pseudomonas aeruginosa [5]) was 1 µg/mL (≈ 1.83 µM) and the MIC (Escherichia coli [6]) was 32 µg/mL (≈ 58.5 µM). For the same compound, the MIC (Escherichia coli [7]) was 6 µg/mL (≈ 11 µM) and the MIC (Escherichia coli [8]) was 0.38 µg/mL (≈ 0.695 µM).

In the case of `O=C(O)c1cn(C2CC2)c2cc(N3CCNCC3)c(F)cc2c1=O` [CIPROFLOXACIN], the MIC (Pseudomonas aeruginosa [1]) is reported as > 32 µg/mL, the MIC (Pseudomonas aeruginosa [2]) is reported as > 32 µg/mL and the MIC (Escherichia coli [9]) is reported as 0.064 µg/mL (≈ 0.193 µM). The MIC (Escherichia coli [10]) was 0.064 µg/mL (≈ 0.193 µM) and the MIC (Escherichia coli [8]) was 0.064 µg/mL (≈ 0.193 µM).

With `O=C(O)c1cccc(C(=O)O)n1` [DIPICOLINIC ACID] the IC50 (Beta-lactamase VIM-1) was 41.6 µM and the IC50 [11] was 48 µM.
